Assay [1] has as its system Pseudomonas aeruginosa. As to the kind of experiment: Antibacterial activity against Pseudomonas aeruginosa ATCC 27853 after 18 to 20 hrs by broth microdilution method. The class given is functional. The essentials:
(§1)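 Broth microdilution in tryptic soy broth: 2-fold dilutions mixed 1:1 with ~1.5 × 10^5 CFU/mL inoculum, final 0.5–32 μg/mL; 37 °C, 18–20 h. MIC taken as lowest concentration giving no visible growth. At least three independent experiments, one replicate each.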

The subject of assay [2] is Acinetobacter baumannii. As to the kind of experiment: Antibacterial activity against Acinetobacter baumannii ATCC 19606 after 18 to 20 hrs by broth microdilution method. Conditions: ATCC 19606 = CIP 70.34 = JCM 6841. Format: functional. On the technique in general: Dilution methods test growth across graded concentrations, often in twofold steps.
The test system of assay [3] is Staphylococcus aureus. As to the kind of experiment: Antibacterial activity against methicillin-resistant Staphylococcus aureus ATCC 43300 after 18 to 20 hrs by broth microdilution method. Format: functional. The essentials: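 Broth microdilution in tryptic soy broth: 2-fold dilutions mixed 1:1 with ~1.5 × 10^5 CFU/mL bacterial suspension in TSB, final 0.5–32 μg/mL, 37 °C for 18–20 h. MIC = lowest concentration with no visible growth. At least three independent experiments, one replicate each.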

The test system of assay [4] is Klebsiella pneumoniae. As to the kind of experiment: Potentiation of rifampicin-mediated antibacterial activity against Klebsiella pneumoniae ATCC 13883 assessed as rifampicin MIC at 2 ug/ml by checkerboard method (reference value: 16 ug/ml). The class given is functional.
The subject of assay [5] is Staphylococcus aureus. As to the kind of experiment: Antibacterial activity against Staphylococcus aureus ATCC 29213 after 18 to 20 hrs by broth microdilution method. The class given is functional. The essentials: as §1
Assay [6] relates to Acinetobacter baumannii. As to the kind of experiment: Potentiation of rifampicin-mediated antibacterial activity against Acinetobacter baumannii ATCC 19606 assessed as rifampicin MIC at 2 ug/ml by checkerboard method (reference value: 16 ug/ml). Conditions: ATCC 19606 = CIP 70.34 = JCM 6841. The class given is functional.
Assay [7] concerns Enterococcus faecium. As to the kind of experiment: Antibacterial activity against Enterococcus faecium ATCC 19434 after 18 to 20 hrs by broth microdilution method. Format: functional. The essentials: as §1
Assay [8] concerns Klebsiella pneumoniae. As to the kind of experiment: Antibacterial activity against Klebsiella pneumoniae ATCC 13883 after 18 to 20 hrs by broth microdilution method. Format: functional.
Assay [9] has as its system Acinetobacter baumannii. As to the kind of experiment: Potentiation of rifampicin-mediated antibacterial activity against Acinetobacter baumannii ATCC 19606 assessed as decrease in rifampicin MIC at 4 ug/ml by checkerboard method relative to control. The class given is functional, ATCC 19606 = CIP 70.34 = JCM 6841.
Assay [10] deals with Klebsiella pneumoniae. As to the kind of experiment: Potentiation of rifampicin-mediated antibacterial activity against Klebsiella pneumoniae ATCC 13883 assessed as decrease in rifampicin MIC at 2 ug/ml by checkerboard method relative to control. The class given is functional.
Assay [11] has as its system Escherichia coli. As to the kind of experiment: Antibacterial activity against Escherichia coli ATCC 25922 after 18 to 20 hrs by broth microdilution method. Format: functional. In a few lines:
as §1

In assay [12] the test system is Pseudomonas aeruginosa. As to the kind of experiment: Bactericidal activity against Pseudomonas aeruginosa ATCC 27853. Format: functional. As to conditions: read-out: MBC99.9. In a few lines: (§2)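 MBC from MIC plates at end point: 50 μL from each well with no visible growth plated on tryptic soy agar and counted. MBC taken as lowest concentration giving ≥99.9% fall in viable count relative to initial inoculum. Three independent experiments, one replicate each.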

The subject of assay [13] is Staphylococcus aureus. As to the kind of experiment: Bactericidal activity against methicillin-resistant Staphylococcus aureus ATCC 43300. Format: functional. As to conditions: read-out: MBC99.9. In a few lines: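 MBC taken at the end of the MIC test: 50 μL from each well without visible growth plated on tryptic soy agar. MBC = lowest concentration giving ≥99.9% reduction in viable cells relative to the initial inoculum. Three independent experiments, one replicate each.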

Assay [14] deals with Escherichia coli. As to the kind of experiment: Bactericidal activity against Escherichia coli ATCC 25922. The class given is functional. Conditions: read-out: MBC99.9. The essentials: as §2
Assay [15] concerns Klebsiella pneumoniae. As to the kind of experiment: Bactericidal activity against Klebsiella pneumoniae ATCC 13883. Format: functional. As to conditions: read-out: MBC99.9. In a few lines:
as §2

In assay [16] the test system is Staphylococcus aureus. As to the kind of experiment: Antibacterial activity against Staphylococcus aureus ATCC 29213 after 18 to 20 hrs in presence of 95% serum by broth microdilution method. Format: functional. The essentials:
(§3)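 Same microdilution with human serum as medium: compound 2-fold diluted in 100% serum, mixed 1:1 with 90% serum holding ~1.5 × 10^5 CFU/mL, giving 95% serum and final 0.5–64 μg/mL. MIC read as no visible growth after incubation as for the broth test.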

Assay [17] relates to Acinetobacter baumannii. As to the kind of experiment: Bactericidal activity against Acinetobacter baumannii ATCC 19606. The class given is functional. Conditions: ATCC 19606 = CIP 70.34 = JCM 6841, read-out: MBC99.9. In a few lines: as §2
Assay [18] relates to Enterococcus faecium. As to the kind of experiment: Bactericidal activity against Enterococcus faecium ATCC 19434. Format: functional. As to conditions: read-out: MBC99.9. The essentials:
as §2

Assay [19] concerns Staphylococcus aureus. As to the kind of experiment: Bactericidal activity against Staphylococcus aureus ATCC 29213. Format: functional. Conditions: read-out: MBC99.9. The essentials: as §2
Assay [20] has as its system Escherichia coli. As to the kind of experiment: Antibacterial activity against Escherichia coli ATCC 25922 after 18 to 20 hrs in presence of 95% serum by broth microdilution method. The class given is functional. The essentials:
as §3

The structures appear in SMILES notation. ≈ marks a conversion by molar mass, not a printed value. Non-standard residues stand in square brackets, D forms with d. Residues, ends and D or L forms follow the SMILES beside them. *: point of attachment. Heptanoyl = CCCCCCC(=O)*; Octanoyl = CCCCCCCC(=O)*; Dab = NCC[C@H](N)C(=O)O; Hexanoyl = CCCCCC(=O)*

The term MIC denotes the lowest concentration that inhibits growth of the organism. In the case of `CCCCCC(=O)N[C@@H](CCN)C(=O)N[C@H](C(=O)N[C@@H](CCN)C(=O)N[C@H](Cc1ccccc1)C(=O)N[C@@H](CC(C)C)C(=O)N[C@@H](CCN)C(=O)N[C@@H](C(=O)N[C@@H](CC(C)C)C(=O)N[C@@H](CO)C(N)=O)C(C)C)[C@@H](C)CC` (Hexanoyl-[Dab]I[Dab][dF]L[Dab][dV]LS-NH2), the MIC in assay [1] is 8 to 16 µg/mL (≈ 7.35 to 14.7 µM); in assay [2], > 32 µg/mL; in assay [3] it was > 32 µg/mL; in [4] it was 0.0039 µg/mL; in assay [5] it was > 32 µg/mL; in assay [6] it was 0.0078 to 0.0156 µg/mL. The MIC in assay [7] is > 32 µg/mL; in [8], ≥ 32 µg/mL; in assay [11], 8 to 16 µg/mL (≈ 7.35 to 14.7 µM). Also, the “fold change (FC)” value in assay [9] is 4096 - 8192; in assay [10], 8192.

With `CCCCCCC(=O)N[C@@H](CCN)C(=O)N[C@H](C(=O)N[C@@H](CCN)C(=O)N[C@H](Cc1ccccc1)C(=O)N[C@@H](CC(C)C)C(=O)N[C@@H](CCN)C(=O)N[C@@H](C(=O)N[C@@H](CC(C)C)C(=O)N[C@@H](CO)C(N)=O)C(C)C)[C@@H](C)CC` (Heptanoyl-[Dab]I[Dab][dF]L[Dab][dV]LS-NH2), the MIC is 4 µg/mL (≈ 3.63 µM) in [1]; > 32 µg/mL in assay [2]; > 32 µg/mL in assay [3]; 0.0039 µg/mL in assay [4]; > 32 µg/mL in assay [5]; 0.0078 µg/mL in assay [6]. In addition, the MIC in assay [7] was > 32 µg/mL; in [8], 32 µg/mL (≈ 29 µM); in assay [11] it was 4 µg/mL (≈ 3.63 µM). In addition, the “fold change (FC)” value in assay [9] is recorded as 4096; in assay [10] it was “>=8192”.

Consider `CCCCCCCC(=O)N[C@@H](CCN)C(=O)N[C@@H](CCN)C(=O)N[C@@H](CCN)C(=O)N[C@H](Cc1ccccc1)C(=O)N[C@@H](CC(C)C)C(=O)N[C@@H](CCN)C(=O)N[C@@H](C(=O)N[C@@H](CC(C)C)C(=O)N[C@@H](CCN)C(N)=O)C(C)C` (Octanoyl-[Dab][Dab][Dab][dF]L[Dab][dV]L[Dab]-NH2), for which the MIC is 16 to 32 µg/mL (≈ 14.3 to 28.7 µM) in assay [1]; > 32 µg/mL in assay [2]; > 32 µg/mL in [3]; 0.0625 to 0.125 µg/mL in assay [4]; ≥ 32 µg/mL in assay [5]; 0.0312 to 0.0625 µg/mL in assay [6]. For the same compound, the MIC in assay [7], in assay [8] and in [11] was > 32 µg/mL each time. In addition, the results for the “fold change (FC)” value in assay [9] and in [10] were 256 - 512 and 256, respectively.

In the case of `CCCCCCC(=O)N[C@@H](CCN)C(=O)N[C@@H](Cc1ccccc1)C(=O)N[C@@H](CCN)C(=O)N[C@H](Cc1ccccc1)C(=O)N[C@@H](CC(C)C)C(=O)N[C@@H](CCN)C(=O)N[C@H](CC(C)C)C(=O)N[C@@H](CC(C)C)C(=O)N[C@@H](CO)C(N)=O` (Heptanoyl-[Dab]F[Dab][dF]L[Dab][dL]LS-NH2), the MIC in assay [1] is 2 to 4 µg/mL (≈ 1.74 to 3.48 µM); in [2], 8 µg/mL (≈ 6.95 µM); in assay [3], 16 to 32 µg/mL (≈ 13.9 to 27.8 µM); in assay [16], 64 µg/mL; in [5], 16 to 32 µg/mL (≈ 13.9 to 27.8 µM); in assay [7], 16 µg/mL (≈ 13.9 µM). Besides, the MIC was 4 µg/mL (≈ 3.48 µM) in [8], 1 to 4 µg/mL (≈ 0.869 to 3.48 µM) in [11] and 32 µg/mL in assay [20]. Moreover, the MBC in assay [12] was 8 to 16 µg/mL (≈ 6.95 to 13.9 µM); in assay [13] it was 32 µg/mL (≈ 27.8 µM); in assay [14], 32 µg/mL (≈ 27.8 µM); in assay [15], 8 µg/mL (≈ 6.95 µM); in [17] it was 8 µg/mL (≈ 6.95 µM); in assay [18], 32 µg/mL (≈ 27.8 µM). The MBC in assay [19] was 16 to 32 µg/mL (≈ 13.9 to 27.8 µM).

For `CCCCCCCC(=O)N[C@H](CCCN)C(=O)N[C@H](C(=O)N[C@@H](CCCN)C(=O)N[C@@H](Cc1ccccc1)C(=O)N[C@@H](CC(C)C)C(=O)N[C@@H](CCCN)C(=O)N[C@H](C(=O)N[C@@H](CC(C)C)C(=O)N[C@@H](CO)C(N)=O)C(C)C)[C@@H](C)CC`, the MIC is 16 µg/mL (≈ 13.8 µM) in assay [1]; 32 µg/mL (≈ 27.6 µM) in assay [2]; 32 µg/mL (≈ 27.6 µM) in assay [3]; 0.0313 to 0.0625 µg/mL in assay [4]; > 32 µg/mL in assay [5]; 0.0625 µg/mL in assay [6]. Besides, the MIC in [7] was > 32 µg/mL; in assay [8], > 32 µg/mL; in assay [11], 32 µg/mL (≈ 27.6 µM). Further, the “fold change (FC)” value in assay [9] is on record as 512 - 1024; in [10], 1024 - 2048.

The values are drawn from ChEMBL document CHEMBL4052819 (2017).
